From the array DNA melting data of Ke et al. (doi:10.1101/2024.01.08.574731)

Assays:
[1] = folding enthalpy; higher = less favourable; fluorescence melt of hairpins on a sequencing array, two-state fit; details: sodium 0.088 M
Outline: (§1)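 With Cy3 and quencher oligos annealed, library hairpins on a sequenced MiSeq flow cell were imaged for Cy3 fluorescence in 50 mM Na-HEPES pH 8.0, 25 mM NaCl, in 2.5 °C steps up to 60 °C. Melting temperature and folding enthalpy were derived from bootstrapped two-state fits of signals normalised to pre-quench Cy3 and to control constructs. Four replicates were combined by inverse variance, with fitted temperatures raised by 9.35 °C to match UV melts.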

[2] = melting temperature; fluorescence melt of hairpins on a sequencing array, two-state fit, raised by 9.35 °C to match UV melts; details: sodium 0.088 M
Outline: as §1

Sequence | folding enthalpy [1] [kcal/mol] | Tm [2] [°C]
GAATGGCGAAAGCCTTTC (((.(((....))).))) | -21 | 47.2
GGAAGTGGAAACATTTCC ((((.((....)).)))) | -27.9 | 40.3
GACGGCCCGAAAGGGGTC (((..(((....)))))) | -8.8 | 44.1
GGACCGCGAAAGCGTTCC (((.(((....))).))) | -20.9 | 53.1
GCGCCTCGAAAGAGCCGC (((.(((....))).))) | -37.9 | 52.2
GATCGAGCATCGATC ((((((...)))))) | -41.3 | 58.7
GAGCCCGAAAGGGTCTC ((((((....))).))) | -23.8 | 59
GATCCTTCAAGGATC ((((((...)))))) | -36.9 | 54.7
GCAGCGCGAAAGCGTGGC ((..(((....)))..)) | -23.1 | 64.2
GATCTCGTTGGAGATC ((((((....)))))) | -42.3 | 54.2
GATTCCGAAAGGAGAATC ((((((....)))..))) | -17.4 | 32.7
GGATTAACGAAAGTTTCC (((..(((....)))))) | -19.4 | 28.2
GACTCGAAAGAGTC (((((....))))) | -32.1 | 61.2
GCCCCGGGAAACCAGGGC ((((.((....)).)))) | -33 | 55.5
GGAAACGAAAGTTGTTCC ((((((....)))..))) | -9.91 | 24.9
GATCGGGCTTCCGATC ((((((....)))))) | -41.2 | 59.4
GATCATGGGCATGATC ((((((....)))))) | -38 | 49.6
CTTCAGAAATGAAG (((((....))))) | -11.5 | 36
GCTACGGGAAACCACAGC (((..((....))..))) | -21.4 | 36

Sequence | folding enthalpy [1] [kcal/mol] | Tm [2] [°C]
GGCATAGGAAACTATACC ((.((((....)))).)) | -18.6 | 31.2
GAAGACGAAAGTCGCTTC ((((((....)))..))) | -22.6 | 47.1
GGAGCGCCGAAAGGCTCC (((..(((....)))))) | -14.7 | 44.2
GCGCATCGAAAGATCCGC (((.(((....))).))) | -28.5 | 47.8
GGTATCGAAAGATATACC ((((((....)))..))) | -19.7 | 34
GGTGTGAAAACACC (((((....))))) | -30.9 | 57.3
GTTGCGGGAAACTGCAAC (((((.(....).))))) | -38.5 | 56.2
GTGCGACGAAAGTCACAC (((.(((....))).))) | -43.9 | 54.3
GTGATTACGAAAGTACAC (((..(((....)))))) | -10.1 | 27.8
GCCGGTCGAAAGACGGC (((.(((....)))))) | -30.1 | 67.6
GTTTTTCCGAAAGGAAAC (((..(((....)))))) | -13.4 | 35.1
GCGTGCACGAAAGTGCGC (((..(((....)))))) | -9.64 | 51.9
GGAAGTGAAAACTTCC ((((((....)))))) | -37.3 | 56.4
GCTAGGCGAAAGCCAGC (((.(((....)))))) | -21.7 | 62.9
GGGCTGCGAAAGCATCCC (((.(((....))).))) | -34.5 | 55.2
GGTGTCGAAAGACGGACC ((((((....)))..))) | -16.6 | 40.3
GGGATAGGAAACCATCCC (((((.(....).))))) | -30.9 | 43.3
GAGGGCGAAAGCCACCTC ((((((....)))..))) | -11 | 38.1
GCGAACCTCGC ((((...)))) | -17.7 | 46
